Holding throughout (type): functional
The test system of experiment [1] is Saccharomyces cerevisiae. In words: Antifungal activity against Saccharomyces cerevisiae BY4741 assessed as growth rate at 0.25 ug/ml (reference value: 0.144%).
Experiment [2] concerns Saccharomyces cerevisiae. In words: Antifungal activity against wild-type Saccharomyces cerevisiae BY4741 assessed as accumulation of ergosterol at 0.25 ug/ml (reference value: 57+/- 1.00 %).
In experiment [3] the test system is Saccharomyces cerevisiae. Description: Antifungal activity against Saccharomyces cerevisiae BY4741 assessed as growth rate at 16 ug/ml (reference value: 0.144%).
For experiment [4], the system named is Saccharomyces cerevisiae. In words: Antifungal activity against wild-type Saccharomyces cerevisiae BY4741 assessed as accumulation of lanosterol at 0.25 ug/ml (reference value: 17+/- 1.22 %).
Experiment [5] relates to Saccharomyces cerevisiae. In words: Antifungal activity against Saccharomyces cerevisiae BY4741 assessed as growth rate at 0.125 ug/ml (reference value: 0.144%).
For experiment [6], the system named is Saccharomyces cerevisiae. Description: Antifungal activity against Saccharomyces cerevisiae BY4741 harboring human CYP51 assessed as growth rate at 0.25 ug/ml (reference value: 0.157%). To be noted: at 0.25 µg/mL.
Experiment [7] concerns Saccharomyces cerevisiae. In words: Antifungal activity against Saccharomyces cerevisiae BY4741 assessed as growth rate at 4 ug/ml (reference value: 0.144%).
For experiment [8], the system named is Saccharomyces cerevisiae. Description: Antifungal activity against Saccharomyces cerevisiae BY4741 harboring human CYP51 assessed as growth rate at 0.5 ug/ml (reference value: 0.157%). To be noted: at 0.5 µg/mL.
Experiment [9] relates to Saccharomyces cerevisiae. Description: Antifungal activity against Saccharomyces cerevisiae BY4741 assessed as growth rate at 2 ug/ml (reference value: 0.144%).
Experiment [10] deals with Saccharomyces cerevisiae. Description: Antifungal activity against wild-type Saccharomyces cerevisiae BY4741 by broth microdilution method. In short, it runs like this:
(§1)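 Adapted CLSI M-27A broth microdilution for S. cerevisiae, run in triplicate. Overnight cultures were diluted in YM, pH 7.0, to 2.5 x 10^3 cells/ml, with drug diluted in YM over 0 to 16 or 0 to 128 µg/ml depending on azole. Plates were incubated 48 h at 30°C. MIC was the concentration giving 80% growth inhibition.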
Background: Dilution methods test growth across graded concentrations, often in twofold steps.

Experiment [11] relates to Saccharomyces cerevisiae. In words: Antifungal activity against Saccharomyces cerevisiae BY4741 harboring human CYP51 assessed as growth rate at 0.125 ug/ml (reference value: 0.157%). The settings on record: at 0.125 µg/mL.
Experiment [12] has as its system Saccharomyces cerevisiae. Description: Antifungal activity against Saccharomyces cerevisiae BY4741 assessed as growth rate at 0.5 ug/ml (reference value: 0.144%).
Experiment [13] concerns Saccharomyces cerevisiae. In words: Antifungal activity against Saccharomyces cerevisiae BY4741 harboring human CYP51 assessed as accumulation of lanosterol at 0.25 ug/ml (reference value: 23+/- 1.08 %).
The subject of experiment [14] is Saccharomyces cerevisiae. Description: Antifungal activity against Saccharomyces cerevisiae BY4741 assessed as growth rate at 8 ug/ml (reference value: 0.144%).
Experiment [15] concerns Saccharomyces cerevisiae. Description: Antifungal activity against Saccharomyces cerevisiae BY4741 harboring human CYP51 assessed as growth rate at 4 ug/ml (reference value: 0.157%). The settings on record: at 4 µg/mL.
Experiment [16] has as its system Saccharomyces cerevisiae. Description: Antifungal activity against Saccharomyces cerevisiae BY4741 harboring human CYP51 assessed as growth rate at 16 ug/ml (reference value: 0.157%). The settings on record: at 16 µg/mL.
For experiment [17], the system named is Saccharomyces cerevisiae. Description: Antifungal activity against Saccharomyces cerevisiae BY4741 harboring human CYP51 by broth microdilution method. In short, it runs like this: as §1
In experiment [18] the test system is Saccharomyces cerevisiae. In words: Antifungal activity against Saccharomyces cerevisiae BY4741 harboring human CYP51 assessed as accumulation of ergosterol at 0.25 ug/ml (reference value: 54+/- 0.82 %).
The subject of experiment [19] is Saccharomyces cerevisiae. In words: Antifungal activity against Saccharomyces cerevisiae BY4741 harboring human CYP51 assessed as growth rate at 8 ug/ml (reference value: 0.157%). To be noted: at 8 µg/mL.
Experiment [20] has as its system Saccharomyces cerevisiae. In words: Antifungal activity against wild-type Saccharomyces cerevisiae BY4741 assessed as accumulation of 14-alpha-methylergosta-8,24(28)-dien-3beta-6alpha-diol at 0.25 ug/ml.
The subject of experiment [21] is Saccharomyces cerevisiae. Description: Antifungal activity against Saccharomyces cerevisiae BY4741 harboring human CYP51 assessed as growth rate at 2 ug/ml (reference value: 0.157%). To be noted: at 2 µg/mL.
In experiment [22] the test system is Saccharomyces cerevisiae. In words: Antifungal activity against Saccharomyces cerevisiae BY4741 assessed as growth rate at 1 ug/ml (reference value: 0.144%).
Experiment [23] concerns Saccharomyces cerevisiae. In words: Antifungal activity against Saccharomyces cerevisiae BY4741 harboring human CYP51 assessed as growth rate at 1 ug/ml (reference value: 0.157%). To be noted: at 1 µg/mL.
Experiment [24] relates to Saccharomyces cerevisiae. Description: Antifungal activity against Saccharomyces cerevisiae BY4741 harboring human CYP51 assessed as accumulation of 14-alpha-methylergosta-8,24(28)-dien-3beta-6alpha-diol at 0.25 ug/ml.
The subject of experiment [25] is Saccharomyces cerevisiae. Description: Antifungal activity against wild-type Saccharomyces cerevisiae BY4741 assessed as accumulation of lanosterol at 16 ug/ml (reference value: 17+/- 1.22 %).
Experiment [26] deals with Saccharomyces cerevisiae. Description: Antifungal activity against Saccharomyces cerevisiae BY4741 harboring human CYP51 assessed as accumulation of lanosterol at 16 ug/ml (reference value: 23+/- 1.08 %).
The subject of experiment [27] is Saccharomyces cerevisiae. In words: Antifungal activity against wild-type Saccharomyces cerevisiae BY4741 assessed as accumulation of 14-alpha-methylergosta-8,24(28)-dien-3beta-6alpha-diol at 16 ug/ml.
The subject of experiment [28] is Saccharomyces cerevisiae. Description: Antifungal activity against Saccharomyces cerevisiae BY4741 harboring human CYP51 assessed as accumulation of ergosterol at 16 ug/ml (reference value: 54+/- 0.82 %).
Experiment [29] has as its system Saccharomyces cerevisiae. In words: Antifungal activity against Saccharomyces cerevisiae BY4741 harboring human CYP51 assessed as accumulation of 14-alpha-methylergosta-8,24(28)-dien-3beta-6alpha-diol at 16 ug/ml.
Experiment [30] concerns Saccharomyces cerevisiae. Description: Antifungal activity against wild-type Saccharomyces cerevisiae BY4741 assessed as accumulation of lanosterol at 8 ug/ml (reference value: 17+/- 1.22 %).
For experiment [31], the system named is Saccharomyces cerevisiae. Description: Antifungal activity against Saccharomyces cerevisiae BY4741 harboring human CYP51 assessed as accumulation of 14-alpha-methylergosta-8,24(28)-dien-3beta-6alpha-diol at 8 ug/ml.
Experiment [32] deals with Saccharomyces cerevisiae. In words: Antifungal activity against wild-type Saccharomyces cerevisiae BY4741 assessed as accumulation of 14-alpha-methylergosta-8,24(28)-dien-3beta-6alpha-diol at 8 ug/ml.
In experiment [33] the test system is Saccharomyces cerevisiae. In words: Antifungal activity against Saccharomyces cerevisiae BY4741 harboring human CYP51 assessed as accumulation of ergosterol at 8 ug/ml (reference value: 54+/- 0.82 %).
Experiment [34] deals with Saccharomyces cerevisiae. In words: Antifungal activity against wild-type Saccharomyces cerevisiae BY4741 assessed as accumulation of ergosterol at 8 ug/ml (reference value: 57+/- 1.00 %).
The subject of experiment [35] is Saccharomyces cerevisiae. Description: Antifungal activity against Saccharomyces cerevisiae BY4741 harboring human CYP51 assessed as accumulation of ergosterol at 4 ug/ml (reference value: 54+/- 0.82 %).
In experiment [36] the test system is Saccharomyces cerevisiae. Description: Antifungal activity against wild-type Saccharomyces cerevisiae BY4741 assessed as accumulation of lanosterol at 4 ug/ml (reference value: 17+/- 1.22 %).
The subject of experiment [37] is Saccharomyces cerevisiae. In words: Antifungal activity against wild-type Saccharomyces cerevisiae BY4741 assessed as accumulation of 14-alpha-methylergosta-8,24(28)-dien-3beta-6alpha-diol at 4 ug/ml.
In experiment [38] the test system is Saccharomyces cerevisiae. Description: Antifungal activity against Saccharomyces cerevisiae BY4741 harboring human CYP51 assessed as accumulation of lanosterol at 4 ug/ml (reference value: 23+/- 1.08 %).
In experiment [39] the test system is Saccharomyces cerevisiae. Description: Antifungal activity against wild-type Saccharomyces cerevisiae BY4741 assessed as accumulation of ergosterol at 4 ug/ml (reference value: 57+/- 1.00 %).
Experiment [40] concerns Saccharomyces cerevisiae. Description: Antifungal activity against Saccharomyces cerevisiae BY4741 harboring human CYP51 assessed as accumulation of 14-alpha-methylergosta-8,24(28)-dien-3beta-6alpha-diol at 4 ug/ml.

Among the data in ChEMBL document CHEMBL1275526, “Differential azole antifungal efficacies contrasted using a Saccharomyces cerevisiae strain humanized for sterol 14 alpha-demethylase at the homologous locus” (2008) are Activity and MIC values, retold here.

Values after ≈ are worked out from the molar mass of the structure shown. Where only a bound is given, the exact number is not on record here.

One may read the MIC as the lowest concentration that inhibits growth of the organism. Read a low MIC as a more susceptible organism. Regarding `C[C@@H](c1ncncc1F)[C@](O)(Cn1cncn1)c1ccc(F)cc1F` [VORICONAZOLE], the Activity amounted to 0.046% in experiment [1]; 10% in [2]; 0.039% in experiment [3]; 35% in experiment [4]; 0.057% in experiment [5]; 0.159% in experiment [6]. Besides, the Activity turned out to be 0.043% in experiment [7]; 0.153% in experiment [8]; 0.051% in [9]; 0.157% in experiment [11]; 0.046% in experiment [12]; 27% in experiment [13]. Besides, the Activity in experiment [14] was 0.043%; in [15], 0.154%; in experiment [16], 0.159%; in experiment [18] it was 49%; in experiment [19], 0.168%; in experiment [20] it was 24%. Further, the Activity in experiment [21] is 0.154%; in experiment [22], 0.039%; in [23], 0.156%; in [24], 4%. In addition, the MIC in [10] was 0.125 µg/mL (≈ 0.358 µM); in experiment [17], over 128 µg/mL.

Take `Clc1ccccc1C(c1ccccc1)(c1ccccc1)n1ccnc1` [CLOTRIMAZOLE]: the Activity came to 0.162% in experiment [8]; 0.088% in experiment [9]; 0.11% in experiment [12]; 0.169% in [21]; 0.123% in [22]; 0.173% in experiment [23]. The MIC in [10] and in [17] was 8 µg/mL (≈ 23.2 µM) throughout.

`OC(Cn1cncn1)(Cn1cncn1)c1ccc(F)cc1F` [FLUCONAZOLE]: the Activity in experiment [3] is on record as 0.03%; in experiment [25], 42%; in experiment [26], 24%; in experiment [27], 29%; in experiment [14] it was 0.036%; in experiment [16] it was 0.171%. The Activity in [19] is recorded as 0.16%; in experiment [28], 46%; in experiment [29] it was 6%. The values for the MIC in experiment [10] and in experiment [17] were 8 µg/mL (≈ 26.1 µM) and over 128 µg/mL, respectively.

Regarding `CCC(C)n1ncn(-c2ccc(N3CCN(c4ccc(OCC5COC(Cn6cncn6)(c6ccc(Cl)cc6Cl)O5)cc4)CC3)cc2)c1=O` (stereo not drawn) [ITRACONAZOLE], the Activity in experiment [30] came to 42%; in [31], 5%; in [3] it was 0.035%; in experiment [7], 0.039%; in experiment [8], 0.166%; in [9], 0.044%. The Activity is 24% in [32]; 0.042% in experiment [12]; 0.036% in experiment [14]; 0.136% in experiment [15]; 0.136% in experiment [16]; 52% in [33]. Moreover, the Activity came to 0.164% in [19]; 0.17% in [21]; 6% in experiment [34]; 0.042% in experiment [22]; 0.176% in experiment [23]. Also, the MIC was 1 µg/mL (≈ 1.42 µM) in experiment [10] and over 128 µg/mL in [17].

`CC(=O)N1CCN(c2ccc(OCC3COC(Cn4ccnc4)(c4ccc(Cl)cc4Cl)O3)cc2)CC1` (stereo not drawn) [KETOCONAZOLE]: the Activity is reported as 51% in [35]; 35% in experiment [36]; 19% in [37]; 0.06% in experiment [7]; 0.088% in experiment [9]; 0.039% in experiment [14]. The Activity in experiment [15] is listed as 0.204%; in experiment [38], 27%; in [19] it was 0.119%; in experiment [21], 0.188%; in experiment [39] it was 12%; in experiment [40], 7%. For the same compound, the values for the MIC in experiment [10] and in experiment [17] were 1 µg/mL (≈ 1.88 µM) and 8 µg/mL (≈ 15.1 µM), respectively.

In the case of `Clc1ccc(COC(Cn2ccnc2)c2ccc(Cl)cc2Cl)cc1` (stereo not drawn) [ECONAZOLE], the MIC in experiment [10] and in experiment [17] was 8 µg/mL (≈ 21 µM) in each case. Moreover, the Activity is 0.084% in experiment [22] and 0.157% in experiment [23].

In the case of `Clc1ccc(COC(Cn2ccnc2)c2ccc(Cl)cc2Cl)c(Cl)c1` (stereo not drawn) [MICONAZOLE], the Activity in experiment [8] came to 0.174%; in [9], 0.023%; in [12], 0.024%; in experiment [21], 0.167%; in [22] it was 0.034%; in experiment [23], 0.141%. Moreover, the MIC in [10] and in experiment [17] was 8 µg/mL (≈ 19.2 µM) each time.
